Measured values of several laboratories.
Compare with care: the assays were run in different laboratories. ≈ marks a conversion by molar mass, not a printed value.

Compound | organism | assay | system | setting | endpoint | result
O=S(=O)(Oc1cccc2cccnc12)c1cccs1 | Klebsiella pneumoniae | microbial growth, broth dilution | ATCC700603 |  | IC50 | 443 µg/mL (≈ 1520 µM)
O=C1NC(=S)S/C1=C\c1ccc(-c2ccc(N(c3ccccc3)c3ccccc3)cc2)cc1 | Streptococcus pneumoniae | microbial killing, broth dilution | ATCC49619 |  | MBC | > 1000 µg/mL
Cc1ccc(C(C)C)cc1OCc1cn(-c2ccc(S(N)(=O)=O)cc2)nn1 | Klebsiella pneumoniae | microbial growth, broth dilution | ATCC700603 |  | IC50 | 602 µg/mL (≈ 1560 µM)
O=C1NC(=S)N/C1=C\c1ccc(-c2ccc(N(c3ccccc3)c3ccccc3)cc2)c2ccccc12 | Streptococcus pneumoniae | microbial killing, broth dilution | ATCC49619 |  | MBC | > 1000 µg/mL
Cc1c(NC(=O)CC2=NC(=O)CS2)c(=O)n(-c2ccccc2)n1C | Klebsiella pneumoniae | microbial killing, broth dilution |  |  | MBC | 0.5 µg/mL (≈ 1.45 µM)
O=S(=O)(Oc1cccc2cccnc12)c1ccccc1 | Klebsiella pneumoniae | microbial growth, broth dilution | ATCC700603 |  | IC50 | 340 µg/mL
Cc1c(CN(C)C(=O)/C=C/c2cnc3c(c2)CC(CCN)C(=O)N3)oc2ccccc12.Cl (centres unmarked) | Klebsiella pneumoniae | microbial growth, broth dilution | BAA2342 |  | MIC | 16 µg/mL
Cc1c(NN=C2SC(CC#N)=NC2=O)c(=O)n(-c2ccccc2)n1C | Klebsiella pneumoniae | microbial growth, well diffusion |  | 100000 µg/mL | inhibition zone | 15 mm
CC(C)(NC(=O)c1cc2c(Cl)cc(Cl)cc2[nH]1)c1cn(Cc2ccccc2)nn1 | Cryptosporidium parvum | parasite growth, imaging | HCT-8 | 11 µM, 72 h, intracellular | inhibition | > 60%
O=C(O)CN1C(=O)/C(=C/c2ccc(-c3ccc(N(c4ccccc4)c4ccccc4)cc3)cc2)NC1=S | Streptococcus pneumoniae | microbial growth, broth dilution | ATCC49619 |  | MIC | 62.5 µg/mL (≈ 124 µM)
CC(C)(NC(=O)c1cc2c(F)cc(F)cc2[nH]1)c1cn(Cc2cccc(Cl)c2)nn1 | Cryptosporidium parvum | parasite growth, imaging | HCT-8 | 11 µM, 72 h, intracellular | inhibition | ~30%
Fc1ccc(-n2cc(COc3cccc4cccnc34)nn2)cc1 | Klebsiella pneumoniae | microbial growth, broth dilution | ATCC700603 |  | IC50 | 1230 µg/mL (≈ 3830 µM)
NCCCCC(=O)O | Cryptosporidium parvum | parasite growth, imaging | HCT-8 | 1 mM, 24 h, intracellular | activity vs control | 102%
Cc1ccc(-n2cc(COc3cc(C(C)C)ccc3C)nn2)cc1 | Klebsiella pneumoniae | microbial growth, broth dilution | ATCC700603 |  | IC50 | 246 µg/mL (≈ 766 µM)
O=C1NC(=S)N/C1=C\c1c2ccccc2c(-c2ccc(N(c3ccccc3)c3ccccc3)cc2)c2ccccc12 | Streptococcus pneumoniae | microbial growth, broth dilution | ATCC49619 |  | MIC | > 1000 µg/mL
CCOC(=O)C=c1[nH]c(=O)c(=Cc2cn(-c3ccccc3)nc2-c2ccc(C)cc2)s1 | Klebsiella pneumoniae | microbial growth, well diffusion |  | 100000 µg/mL | inhibition zone | 13 mm

Compound | organism | assay | system | setting | endpoint | result
Cc1ccc2cc[nH]c2c1 | Cryptosporidium parvum | parasite growth | HCT-8 | 24 h, intracellular | EC50 | 310 µM
N#CC(=Cc1cn(-c2ccccc2)nc1-c1ccccc1)C1=NC(=O)CS1 | Klebsiella pneumoniae | microbial killing, broth dilution |  |  | MBC | 0.25 µg/mL (≈ 0.675 µM)
O=C1C=C(OCc2cn(-c3ccccc3)nn2)C(=O)c2ccccc21 | Klebsiella pneumoniae | microbial growth, broth dilution | ATCC700603 |  | IC50 | 223 µg/mL (≈ 674 µM)
O=C1NC(=S)N/C1=C\c1ccc(-c2ccc(N(c3ccccc3)c3ccccc3)cc2)cc1 | Streptococcus pneumoniae | microbial killing, broth dilution | ATCC49619 |  | MBC | > 1000 µg/mL
O=c1[nH]cnc2nc[nH]c12 | Cryptosporidium parvum | parasite growth, imaging | HCT-8 | 1 mM, 24 h, intracellular | activity vs control | 106%
Cc1ccc(-n2cc(COc3cccc4cccnc34)nn2)cc1 | Klebsiella pneumoniae | microbial growth, broth dilution | ATCC700603 |  | IC50 | 268 µg/mL (≈ 849 µM)
CCCCC[C@H](O)/C=C/[C@H]1[C@H](O)CC(=O)[C@@H]1C/C=C\CCCC(=O)O | Cryptosporidium parvum | parasite growth, imaging | HCT-8 | 50 µM, 24 h, intracellular | activity vs control | 88.5%
O=C(O)CN1C(=O)/C(=C/c2ccc(-c3ccc(N(c4ccccc4)c4ccccc4)cc3)c3ccccc23)SC1=S | Streptococcus pneumoniae | microbial killing, broth dilution | ATCC49619 |  | MBC | > 1000 µg/mL
NCCCCNCCCN | Cryptosporidium parvum | parasite growth, imaging | HCT-8 | 1 mM, 24 h, intracellular | activity vs control | 100%
CC(C)(NC(=O)c1cc2c(Cl)cc(Cl)cc2[nH]1)c1cn(Cc2ccc(Cl)c(Cl)c2)nn1 | Cryptosporidium parvum | parasite growth, imaging | HCT-8 | 11 µM, 72 h, intracellular | inhibition | > 60%
O=C(O)c1cccnc1 | Cryptosporidium parvum | parasite growth, imaging | HCT-8 | 1 mM, 24 h, intracellular | activity vs control | 90.3%
O=C1C=C(OCc2cn(-c3ccc([N+](=O)[O-])cc3)nn2)C(=O)c2ccccc21 | Klebsiella pneumoniae | microbial growth, broth dilution | ATCC700603 |  | IC50 | 370 µg/mL (≈ 983 µM)
O=C(O)CN1C(=O)/C(=C/c2ccc(-c3ccc(N(c4ccccc4)c4ccccc4)cc3)c3ccccc23)NC1=S | Streptococcus pneumoniae | microbial killing, broth dilution | ATCC49619 |  | MBC | > 1000 µg/mL
CN(C)CC(=O)O | Cryptosporidium parvum | parasite growth, imaging | HCT-8 | 1 mM, 24 h, intracellular | activity vs control | 105%
O=C(O)CN1C(=O)/C(=C/c2c3ccccc3c(-c3ccc(N(c4ccccc4)c4ccccc4)cc3)c3ccccc23)SC1=S | Streptococcus pneumoniae | microbial growth, broth dilution | ATCC49619 |  | MIC | > 1000 µg/mL
NCCCCN | Cryptosporidium parvum | parasite growth, imaging | HCT-8 | 1 mM, 24 h, intracellular | activity vs control | 110%
